From ChEMBL document CHEMBL4680142, “Thiazolidine-2,4-dione-based irreversible allosteric IKK-β kinase inhibitors: Optimization into in vivo active anti-inflammatory agents” (Eur J Med Chem, 2020)
Activity calls are given as the source filed them. No cut-off for these calls is given here.

Columns and labels:
[1] = target: T1, Inhibitor of nuclear factor kappa-B kinase subunit beta (Homo sapiens) (UniProt O14920); test: Allosteric inhibition of IKKbeta (unknown origin) at 0.001 to 30 uM using 5FAM-GRHDSGLDSMK-NH2 as substrate incubated for 10 mins followed by substrate addition and measured after 20 mins by TR-FRET assay relative to control; details: filed as negative allosteric modulator, dose 0.001-30 µM, time 30.0 min
T1 sequence (whole entry): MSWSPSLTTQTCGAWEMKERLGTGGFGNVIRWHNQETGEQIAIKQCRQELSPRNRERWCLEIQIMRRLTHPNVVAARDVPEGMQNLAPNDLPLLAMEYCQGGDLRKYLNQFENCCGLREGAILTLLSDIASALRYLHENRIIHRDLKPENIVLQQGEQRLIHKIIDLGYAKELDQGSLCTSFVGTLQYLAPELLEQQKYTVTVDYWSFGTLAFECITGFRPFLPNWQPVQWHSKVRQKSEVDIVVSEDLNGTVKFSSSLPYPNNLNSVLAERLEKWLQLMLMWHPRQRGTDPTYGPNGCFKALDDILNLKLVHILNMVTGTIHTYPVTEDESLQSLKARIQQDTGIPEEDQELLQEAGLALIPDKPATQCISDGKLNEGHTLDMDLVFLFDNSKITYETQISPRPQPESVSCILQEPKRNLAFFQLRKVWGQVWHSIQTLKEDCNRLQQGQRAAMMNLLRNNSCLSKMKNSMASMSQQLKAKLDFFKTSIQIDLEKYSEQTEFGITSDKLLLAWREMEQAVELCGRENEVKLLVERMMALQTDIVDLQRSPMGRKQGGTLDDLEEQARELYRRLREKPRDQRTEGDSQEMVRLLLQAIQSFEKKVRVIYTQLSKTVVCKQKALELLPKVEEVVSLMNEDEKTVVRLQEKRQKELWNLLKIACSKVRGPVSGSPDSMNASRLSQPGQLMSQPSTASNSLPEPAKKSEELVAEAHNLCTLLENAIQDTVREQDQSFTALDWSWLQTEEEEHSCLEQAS
Method in brief: (§1)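 IKK2 (0.5 µg/mL) in 10 mM Tris-HCl pH 7.2, 10 mM MgCl2, 0.05% NaN3, 1 mM DTT, 0.01% Tween-20, room temperature. Compound (30 to 0.001 µM, ten roughly three-fold dilutions) preincubated 10 min with enzyme. Reaction started with 1 µM 5FAM-IκBα peptide and 3 µM ATP, run 0, 20, 40 or 60 min. IMAP binding reagent/terbium donor detection, TR-FRET read at 495/520 nm. Kobs fitted against concentration by nonlinear regression.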

[2] = target: T1, Inhibitor of nuclear factor kappa-B kinase subunit beta (Homo sapiens); test: Allosteric inhibition of IKKbeta (unknown origin) at 0.001 to 30 uM using 5FAM-GRHDSGLDSMK-NH2 as substrate incubated for 10 mins followed by substrate addition and measured after 60 mins by TR-FRET assay relative to control; details: filed as negative allosteric modulator, dose 0.001-30 µM, time 70.0 min; method in brief: as §1
[3] = target: T2, Inhibitor of nuclear factor kappa-B kinase subunit beta (Homo sapiens, UniProt O14920); test: Allosteric inhibition of IKKbeta (unknown origin) using 5FAM-GRHDSGLDSMK-NH2 as substrate incubated for 10 mins followed by substrate addition and measured after 60 mins by TR-FRET assay
T2 sequence (O14920 whole entry): T1 sequence (whole entry)
Method in brief: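 Kinetic IMAP TR-FRET run with 0.5 µg/mL IKK2 in 10 mM Tris-HCl pH 7.2, 10 mM MgCl2, 0.05% NaN3, 1 mM DTT, 0.01% Tween-20. Compound (ten doses, 30 to 0.001 µM) pre-incubated with enzyme 10 min, then 1 µM IκBα-derived substrate and 3 µM ATP added. Room temperature. Reactions run 0, 20, 40 or 60 min. Ten-point curves fitted by nonlinear regression.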

[4] = target: T1, Inhibitor of nuclear factor kappa-B kinase subunit beta (Homo sapiens); test: Allosteric inhibition of IKKbeta (unknown origin) assessed as inactivation constant using 5FAM-GRHDSGLDSMK-NH2 as substrate incubated for 10 mins followed by substrate addition and measured upto 60 mins by TR-FRET assay; details: filed as negative allosteric modulator, time 70.0 min; method in brief: as §1
RAW264.7 [5] = test: Antiinflammatory activity against mouse RAW264.7 cells assessed as reduction in LPS-induced TNF-alpha level incubated for 1 hr followed by LPS stimulation and measured after 24 hrs by ELISA; type: functional, cell-based
Method in brief: (§2)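 RAW 264.7 cells (DMEM, 10% FBS, 37 °C, 5% CO2) plated at 2×10^5 cells/mL and left overnight. Compounds (0.1, 1, 10 µM) or NS-398 given for 1 h, then LPS 10 ng/mL for 24 h. Culture medium assayed by ELISA: competitive colorimetric for PGE2/TNF-α, mouse DuoSet for TNF-α/IL-6. IC50 is the concentration lowering the mediator to 50%.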

RAW264.7 [6] = test: Antiinflammatory activity against mouse RAW264.7 cells assessed as reduction in LPS-induced NO level incubated for 1 hr followed by LPS stimulation and measured after 24 hrs by Griess reagent based assay; type: functional, cell-based
Method in brief: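 RAW 264.7 cells in 24-well plates received compounds (0.1, 1, 10 µM) or L-NIL 40 µM positive control, then LPS 1 µg/mL for 24 h. Nitrite in the medium measured by Griess reaction as an NO surrogate. Values referenced to levels before and after LPS stimulation.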

RAW264.7 [7] = test: Antiinflammatory activity against mouse RAW264.7 cells assessed as reduction in LPS-induced IL-6 level incubated for 1 hr followed by LPS stimulation and measured after 24 hrs by ELISA; type: functional, cell-based; method in brief: as §2
RAW264.7 [8] = test: Antiinflammatory activity against mouse RAW264.7 cells assessed as reduction in LPS-induced PGE2 production at 10 uM incubated for 1 hr followed by LPS stimulation and measured after 24 hrs by ELISA (reference value: 33.64 ng/ml); type: functional; details: time 25 hrs; method in brief: as §2
[9] = Metabolic stability in human liver microsomes assessed as half life at 1 uM measured upto 1 hrs by LC-MS/MS analysis; type: ADME, Microsome
Method in brief: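 Pooled human liver microsomes (0.5 mg/mL protein) with 1 µM compound at 37 °C. Reaction stopped at 0, 5, 15, 30 and 60 min and analysed by LC-MS/MS. Amount remaining expressed as % of initial concentration. Mibefradil run as reference.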

Mus musculus = test: Antiinflammatory activity against LPS-induced sepsis C57BL/6 mouse model assessed as organism survival rate at 5 to 50 mg/kg, po administered 1 hr before LPS stimulation and measured after 36 hrs relative to control; type: functional; details: dose 5-50 mg/kg, time 37 hrs
Method in brief: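 Male C57BL/6 mice (6 or 10 weeks), water only for 24 h beforehand. Compound given orally at 5 or 50 mg/kg 1 h before intraperitoneal injection of LPS (Salmonella enterica serotype enteritidis, 25 mg/kg in PBS); controls received PBS. Survival monitored for 36 h.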

RAW264.7 [10] = test: Antiinflammatory activity against mouse RAW264.7 cells assessed as reduction in LPS-induced PGE2 production at 0.1 uM incubated for 1 hr followed by LPS stimulation and measured after 24 hrs by ELISA; type: functional, cell-based; details: time 25.0 hrs; method in brief: as §2
RAW264.7 [11] = test: Antiinflammatory activity against mouse RAW264.7 cells assessed as reduction in LPS-induced PGE2 production at 0.1 to 1 uM incubated for 1 hr followed by LPS stimulation and measured after 24 hrs by ELISA; type: functional, cell-based; details: dose 0.1-1 µM, time 25.0 hrs; method in brief: as §2

Structure (SMILES)	inhibition [1]	inhibition [2]	IC50 [3]	Kinact [4]	IC50 (RAW264.7 [5])	IC50 (RAW264.7 [6])	IC50 (RAW264.7 [7])	Activity (RAW264.7 [8])	half-life at 1 µM [9]	Survival (Mus musculus)	Activity (RAW264.7 [10])	inhibition (RAW264.7 [5]; time 25.0 hrs)	Activity (RAW264.7 [11])
CN1CCN(CCCOc2ccc(N3C(=O)S/C(=C\c4ccc(Oc5ccc(C#N)cc5)cc4)C3=O)cc2)CC1	-7.14%	-0.38%	0.204 µM	0.013 min⁻¹	6.27 µM	> 10 µM	> 10 µM	16.53 ng/mL	20 min	80%	Active	–	–
CN1CCN(CCCCCOc2cccc(N3C(=O)S/C(=C\c4ccc(Oc5ccc([N+](=O)[O-])cc5)cc4)C3=O)c2)CC1	-3.68%	-3.88%	0.219 µM	0.027 min⁻¹	5.22 µM	> 10 µM	> 10 µM	19.04 ng/mL	60 min	–	–	Dose-dependent effect	inactive
